Reference: ChEMBL document CHEMBL4422632, “Design of Novel Inhibitors of Human Thymidine Phosphorylase: Synthesis, Enzyme Inhibition, in Vitro Toxicity, and Impact on Human Glioblastoma Cancer” (J Med Chem, 2019)
The source made the active and inactive calls. The rule behind the calls is not given here.

What was measured:
[1] = Cmax in CF1 mouse at 50 mg/kg, ip by non-compartmental analysis; type: ADME, organism-based; design: dose 50 mg/kg, route intraperitoneal; details: in vivo
Method in brief: (§1)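 Male CF1 mice received a single ip injection of 50 mg/kg in 0.9% saline; 3 animals per time point, killed 0.03, 0.08, 0.25, 0.5, 1 and 2 h after dosing; blood collected in heparin tubes.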

[2] = Cytotoxicity against human HaCaT cells assessed as cell viability at 1000 uM after 72 hrs by MTT assay relative to control; type: cell-based; details: read-out: Activity
Method in brief: (§2)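 Cells grown in DMEM with 10% FBS at 37 °C, 5% CO₂; seeded 2 x 10³ cells/well, adhered 24 h, then exposed 72 h. MTT: 1 mg/mL for 3 h, formazan in DMSO, absorbance 595 nm. NRU: neutral red 25 µg/mL in serum-free medium for 3 h, desorbed in ethanol:acetic acid:water. Viability as % of untreated control; mean ± SEM of three to five independent experiments in triplicate.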

[3] = Cytotoxicity against human HepG2 cells assessed as cell viability at 25 uM after 72 hrs by neutral red uptake-based assay relative to control; details: read-out: Activity; method in brief: as §2
[4] = Cytotoxicity against human HepG2 cells assessed as cell viability at 500 uM after 72 hrs by neutral red uptake-based assay relative to control; details: read-out: Activity; method in brief: as §2
[5] = Cytotoxicity against human HaCaT cells assessed as cell viability at 1000 uM after 72 hrs by neutral red uptake-based assay relative to control; details: read-out: Activity; method in brief: as §2
[6] = target: Cytochrome P450 2E1 (Homo sapiens, UniProt P05181); experiment: Inhibition of CYP2E1 in human liver microsomes by HPLC-MS/MS analysis; type: ADME
[7] = AUC (0 to infinity) in CF1 mouse at 50 mg/kg, ip by non-compartmental analysis; type: ADME, organism-based; design: dose 50 mg/kg, time infinity, route intraperitoneal; details: in vivo; method in brief: as §1
[8] = Cytotoxicity against human HepG2 cells assessed as cell viability at 250 uM after 72 hrs by neutral red uptake-based assay relative to control; details: read-out: Activity; method in brief: as §2
[9] = Elimination half life in CF1 mouse at 50 mg/kg, ip by non-compartmental analysis; type: ADME, organism-based; details: in vivo
[10] = Cytotoxicity against mouse RAW264.7 cells assessed as cell viability at 100 uM after 72 hrs by neutral red uptake-based assay relative to control; details: read-out: Activity
Method in brief: (§3)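 Cells kept in DMEM with 10% heat-inactivated FBS, 1% penicillin-streptomycin and 0.1% fungizone at 37 °C, 5% CO₂. U-87 MG seeded at 2 x 10^3 cells/well, RAW 264.7 at 5 x 10^2, adhered 24 h, then exposed 72 h. MTT: 1 mg/mL for 3 h, formazan in DMSO, A595. NRU: 25 μg/mL dye, 3 h, ethanol:acetic acid:water desorb. Untreated wells = 100%; three to five independent experiments in triplicate.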

[11] = tested on: U-87 MG; experiment: Antitumor activity against human U87MG cells xenografted in BALB/c nude mouse assessed as tumor growth inhibition 50 mg/kg/day, ip administered for 14 days; type: functional, organism-based; details: U-87MG ATCC
Method in brief: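 5 x 10⁵ U-87 MG cells implanted subcutaneously in right flank of male BALB/c nude mice; at about 50 mm³, randomized to saline or ip 50 mg/kg/day, with temozolomide 50 mg/kg/day in the combination arm, for 14 days. Relative tumor volume = volume on day / day 0; TGI on day 14 = [1 − RTV treated/RTV control] x 100. Two-way ANOVA with Bonferroni.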

[12] = Cytotoxicity against mouse RAW264.7 cells assessed as cell viability at 50 uM after 72 hrs by MTT assay relative to control; type: cell-based; details: read-out: Activity; method in brief: as §3
[13] = tested on: U-87 MG; experiment: Anti-angiogenic activity in tumor of human U87MG cells xenografted in nude BALB/c mouse assessed as reduction in number of blood vessels at 50 mg/kg, ip administered for 14 days by hematoxylin and eosin-staining based light microscopy co-treated with temozolamide; type: functional, organism-based; details: U-87MG ATCC
Method in brief: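 U-87 MG flank xenografts (5 x 10⁵ cells) in male nude mice; ip treatment daily from about 50 mm³ for 14 days, with temozolomide at 50 mg/kg/day in the co-treatment arm. Vessel density counted on HE-stained 3 µm sections by hot-spot method, mean of four fields per tumor at x200, avoiding gross haemorrhage. One-way ANOVA/Dunnett.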

[14] = Cytotoxicity against mouse RAW264.7 cells assessed as cell viability at 25 uM after 72 hrs by neutral red uptake-based assay relative to control; details: read-out: Activity; method in brief: as §3
[15] = Cytotoxicity against mouse RAW264.7 cells assessed as cell viability at 250 uM after 72 hrs by neutral red uptake-based assay relative to control; details: read-out: Activity; method in brief: as §3
[16] = Cytotoxicity against human HepG2 cells assessed as cell viability at 50 uM after 72 hrs by neutral red uptake-based assay relative to control; details: read-out: Activity; method in brief: as §2
[17] = Cytotoxicity against human HepG2 cells assessed as cell viability at 1000 uM after 72 hrs by neutral red uptake-based assay relative to control; details: read-out: Activity; method in brief: as §2
[18] = Cytotoxicity against African green monkey Vero cells assessed as cell viability at 1000 uM after 72 hrs by neutral red uptake-based assay relative to control; details: chlorocebus sabaeus, read-out: Activity; method in brief: as §2
[19] = Cytotoxicity against human U87MG cells assessed as cell viability at 500 uM after 72 hrs by neutral red uptake-based assay relative to control; design: species or system U-87MG ATCC; details: read-out: Activity; method in brief: as §3
[20] = AUMCt in CF1 mouse at 50 mg/kg, ip by non-compartmental analysis; type: ADME, organism-based; details: in vivo
Method in brief: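 Male CF1 mice, single ip 50 mg/kg in 0.9% saline, 3 animals per time point sampled 0.03–2 h; heparinized blood. AUMC0→t computed by trapezoidal rule to last point (2 h); non-compartmental analysis.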

[21] = Cytotoxicity against African green monkey Vero cells assessed as cell viability at 250 uM after 72 hrs by MTT assay relative to control; type: cell-based; details: chlorocebus sabaeus, read-out: Activity; method in brief: as §2
[22] = Cytotoxicity against human HaCaT cells assessed as cell viability at 50 uM after 72 hrs by MTT assay relative to control; type: cell-based; details: read-out: Activity; method in brief: as §2
[23] = Cytotoxicity against African green monkey Vero cells assessed as cell viability at 25 uM after 72 hrs by neutral red uptake-based assay relative to control; details: chlorocebus sabaeus, read-out: Activity; method in brief: as §2
[24] = Intrinsic clearance in human liver S9 fraction at 2 uM up to 30 mins in presence of NADPH by HPLC-MS/MS analysis; type: ADME, subcellular; details: read-out: CLH
[25] = Cytotoxicity against human HepG2 cells assessed as cell viability at 50 uM after 72 hrs by MTT assay relative to control; type: cell-based; details: read-out: Activity; method in brief: as §2
[26] = Cytotoxicity against human U87MG cells assessed as cell viability at 50 uM after 72 hrs by MTT assay relative to control; type: cell-based, U-87MG ATCC; details: read-out: Activity; method in brief: as §3
[27] = tested on: U-87 MG; experiment: Induction of apoptosis in human U87MG cells xenografted in BALB/c nude mouse assessed as caspase-3 levels at 50 mg/kg, ip after 14 days by immunohistochemistry; type: functional, organism-based; details: U-87MG ATCC
Method in brief: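 Male BALB/c nude mice implanted subcutaneously with 5 x 10⁵ U-87 MG cells in the right flank. Treated IP at 50 mg/kg/day for 14 days, with saline controls, starting once tumors reached about 50 mm³. Tumors fixed in formaldehyde and cut at 3 µm. Citrate pH 6 antigen retrieval.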

[28] = Cytotoxicity against mouse RAW264.7 cells assessed as cell viability at 1000 uM after 72 hrs by neutral red uptake-based assay relative to control; details: read-out: Activity; method in brief: as §3
[29] = Cytotoxicity against human U87MG cells assessed as cell viability at 250 uM after 72 hrs by MTT assay relative to control; type: cell-based, U-87MG ATCC; details: read-out: Activity; method in brief: as §3

Chain of Cytochrome P450 2E1 (P05181 whole entry): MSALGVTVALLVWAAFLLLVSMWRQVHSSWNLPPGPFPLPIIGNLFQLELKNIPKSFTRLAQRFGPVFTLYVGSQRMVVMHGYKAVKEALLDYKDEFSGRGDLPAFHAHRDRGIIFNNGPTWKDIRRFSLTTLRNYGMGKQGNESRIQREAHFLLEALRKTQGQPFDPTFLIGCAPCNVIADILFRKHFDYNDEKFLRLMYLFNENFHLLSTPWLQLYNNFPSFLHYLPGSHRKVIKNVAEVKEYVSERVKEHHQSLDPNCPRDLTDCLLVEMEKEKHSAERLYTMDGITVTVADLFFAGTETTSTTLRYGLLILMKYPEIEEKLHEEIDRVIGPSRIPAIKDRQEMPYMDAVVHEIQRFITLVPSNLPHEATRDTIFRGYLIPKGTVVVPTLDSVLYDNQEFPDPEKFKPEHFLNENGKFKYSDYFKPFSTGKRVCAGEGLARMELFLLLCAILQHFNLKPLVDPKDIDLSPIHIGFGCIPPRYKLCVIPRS

O=c1[nH]c(CNC(CO)CO)c(I)c(=O)[nH]1
Cmax [1]: 34800 ng/mL
viability at 72 h, 1000 µM [2]: 81%
viability at 72 h, 25 µM [3]: 102%
viability at 72 h, 500 µM [4]: 96%
viability at 72 h, 1000 µM [5]: 75%
IC50 [6]: > 100 µM
AUC [7]: 17400 ng·h/mL
viability at 72 h, 250 µM [8]: 98%
beta t1/2 [9]: 30 min
viability at 72 h, 100 µM [10]: 97%
TGI [11]: Active
viability at 72 h, 50 µM [12]: 99%
Activity [13]: Active
viability at 72 h, 25 µM [14]: 105%
viability at 72 h, 250 µM [15]: 85%
viability at 72 h, 50 µM [16]: 103%
viability at 72 h, 1000 µM [17]: 81%
viability at 72 h, 1000 µM [18]: 72%
viability at 72 h, 500 µM [19]: 93%
AUMCt [20]: 6.3 µg·h²/mL
viability at 72 h, 250 µM [21]: 95%
viability at 72 h, 50 µM [22]: 95%
viability at 72 h, 25 µM [23]: 108%
CLint scaled at 2 µM [24]: 13 mL/min/kg
viability at 72 h, 50 µM [25]: 100%
viability at 72 h, 50 µM [26]: 97%
Activity [27]: inactive
viability at 72 h, 1000 µM [28]: 48%
viability at 72 h, 250 µM [29]: 97%
